Results reported in ChEMBL document CHEMBL4033794, “Discovery of Trifluoromethyl Glycol Carbamates as Potent and Selective Covalent Monoacylglycerol Lipase (MAGL) Inhibitors for Treatment of Neuroinflammation” (J Med Chem, 2018).
Active and inactive are the calls of the source. No cut-off for these calls is given here.

Key:
Mus musculus [1] = assay: Anti-inflammatory activity in C57BL6J mouse assessed as reduction in LPS-induced IL-1beta levels in brain at 1 mg/kg, sc administered 30 mins after LPS challenge measured at 4 hrs post LPS challenge; assay type: functional, organism-based
[2] = Half life in Beagle dog at 1 mg/kg, iv administered via cephalic vein measured up to 24 hrs post dose by HPLC-MS/MS analysis; assay type: ADME, organism-based, Canis lupus familiaris; settings: in vivo
[3] = Cmax in C57BL6J mouse brain at 1 mg/kg, sc up to 24 hrs post dose; assay type: ADME, organism-based; design: dose 1 mg/kg, route subcutaneous
[4] = Unbound fraction in C57BL6J mouse brain at 1 mg/kg, sc measured up to 24 hrs post dose by HPLC-MS/MS analysis; assay type: ADME, organism-based
[5] = Ratio of unbound AUClast in C57BL6J mouse brain to plasma at 1 mg/kg, sc measured up to 24 hrs post dose by HPLC-MS/MS analysis; settings: brain and plasma
Mus musculus [6] = species on record: Mus musculus; settings: C57BL6J, 1 mg/kg
[7] = Intrinsic clearance in human hepatocytes in presence of CYP inhibitor ABT; assay type: ADME, cell-based, Hepatocyte; settings: with ABT (CYP inhibitor), concentration not stated, read-out: CLH
In short: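 Cryopreserved human hepatocyte substrate-depletion assay run with ABT present; scaled intrinsic clearance in mL/min/kg.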

[8] = Apprent permeability in RRCK cells; assay type: ADME, cell-based, Canis lupus familiaris, MDCKII-LE; settings: dog, MDCK
Cannabinoid receptor 1 [9] = biological target: T1, Cannabinoid receptor 1 (Homo sapiens, UniProt P21554); assay: Agonist activity at human CB1 receptor expressed in CHOK1 cells assessed as […] after 20 mins by HTRF assay; assay type: functional, cell-based
Mus musculus [10] = assay: Anti-inflammatory activity in C57BL6J mouse assessed as reduction in LPS-induced PGE2 levels in brain at 1 mg/kg, sc administered 30 mins after LPS challenge measured at 4 hrs post LPS challenge by LC-MS/MS analysis; assay type: functional, organism-based
In short: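 Mice given LPS 20 mg/kg IP or saline, then 1 mg/kg SC compound or vehicle 30 min later; brains collected 4 h post-LPS, homogenized in pH 2.0 PMSF/NH4OAc buffer, spiked with d4-PGE2 internal standard, acetonitrile-extracted, and PGE2 quantified by LC-MS/MS.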

Mus musculus [11] = species on record: Mus musculus; settings: C57BL6J, 1 mg/kg; remark: listed apart in the source
Mus musculus [12] = assay: Time at which unbound brain concentration stays above in vitro MAGL IC50 in C57BL6J mouse at 1 mg/kg, sc up to 24 hrs post dose
In short: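 Male C57BL6J mice dosed 1 mg/kg SC in DMSO:Cremophor:saline 5:5:90, 10 mL/kg; plasma and brain taken at 0.5, 1, 2, 4, 8, 12, 24 h. Drug measured in plasma and cerebellum; 2-AG and arachidonic acid in brain hemisphere, compared with vehicle-treated mice.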

[13] = Half life in non-human primate at 1 mg/kg, iv administered via cephalic vein measured up to 24 hrs post dose by HPLC-MS/MS analysis; assay type: ADME, organism-based, Macaca mulatta; settings: rhesus monkey, in vivo
In short: (§1)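 Fasted male non-human primates (n = 2), fed ~1 h post-dose; 1 mg/kg IV bolus via saphenous or cephalic vein in 3% DMA/10% Solutol HS15/10% Miglyol/77% of 20% SBECD, 0.5 mL/kg. Femoral blood pre-dose and 0.083–24 h; plasma HPLC-MS/MS; non-compartmental analysis.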

[14] = Volume of distribution in Beagle dog at 1 mg/kg, iv administered via cephalic vein measured up to 24 hrs post dose by HPLC-MS/MS analysis; assay type: ADME, organism-based, Canis lupus familiaris; settings: in vivo
In short: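 Fasted male beagles (n = 2), fed ~4 h post-dose, given 1 mg/kg IV bolus via cephalic vein in 3% DMA/10% Solutol HS15/10% Miglyol/77% of 20% SBECD, 0.5 mL/kg. Jugular blood pre-dose and 0.083–24 h; plasma HPLC-MS/MS; non-compartmental analysis.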

CYP2C9 = CYP2C9 (Homo sapiens, UniProt P11712); assay: Inhibition of CYP2C9 (unknown origin) at 3 uM; assay type: ADME
In short: (§2)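 Competitive inhibition screen of CYP3A4, 2D6, 2C9, 2C8 and 1A2 using isoform-relevant probe substrates, compound at 3 μM.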

[15] = Volume of distribution in non-human primate at 1 mg/kg, iv administered via cephalic vein measured up to 24 hrs post dose by HPLC-MS/MS analysis; assay type: ADME, organism-based, Macaca mulatta; settings: rhesus monkey, in vivo; in short: as §1
Mus musculus [16] = species on record: Mus musculus; settings: C57BL6J, 1 mg/kg; remark: listed apart in the source
[17] = Plasma clearance in Wistar Hannover rat at 1 mg/kg, iv administered as bolus dose via jugular vein cannula measured up to 24 hrs post dose by HPLC-MS/MS analysis; assay type: ADME, organism-based
In short: (§3)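 Rats (n = 2) given 1 mg/kg IV bolus via jugular vein cannula, solution in 3% DMA/10% Solutol HS15/10% Miglyol/77% of 20% SBECD in water, 1 mL/kg. Carotid cannula blood pre-dose and 0.083–24 h; plasma by HPLC-MS/MS; non-compartmental analysis.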

CYP2C8 = biological target: T2, CYP2C8 (Homo sapiens, UniProt P10632); assay: Inhibition of CYP2C8 (unknown origin) at 3 uM; assay type: ADME; in short: as §2
T2 sequence (P10632 whole entry): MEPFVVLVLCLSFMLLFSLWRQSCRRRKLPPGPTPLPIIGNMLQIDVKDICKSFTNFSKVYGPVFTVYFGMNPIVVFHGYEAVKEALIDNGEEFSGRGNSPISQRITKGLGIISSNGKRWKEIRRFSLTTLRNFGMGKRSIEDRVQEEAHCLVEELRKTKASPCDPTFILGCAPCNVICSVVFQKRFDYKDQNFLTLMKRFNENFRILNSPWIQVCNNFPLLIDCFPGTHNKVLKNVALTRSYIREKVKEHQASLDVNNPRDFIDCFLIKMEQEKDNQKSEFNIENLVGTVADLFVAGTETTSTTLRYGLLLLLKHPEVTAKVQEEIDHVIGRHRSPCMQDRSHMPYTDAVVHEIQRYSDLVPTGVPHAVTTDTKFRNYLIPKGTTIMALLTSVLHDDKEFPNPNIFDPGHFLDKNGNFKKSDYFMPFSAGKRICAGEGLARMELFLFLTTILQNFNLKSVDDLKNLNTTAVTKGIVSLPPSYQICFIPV

[18] = Half life in Wistar Hannover rat at 1 mg/kg, iv administered as bolus dose via jugular vein cannula measured up to 24 hrs post dose by HPLC-MS/MS analysis; assay type: ADME, organism-based; settings: in vivo; in short: as §3
CYP3A4 = CYP3A4 (Homo sapiens, UniProt P08684); assay: Inhibition of CYP3A4 (unknown origin) at 3 uM; assay type: ADME; in short: as §2
[19] = Unbound fraction in C57BL6J mouse plasma at 1 mg/kg, sc measured up to 24 hrs post dose by HPLC-MS/MS analysis; assay type: ADME, organism-based
Cannabinoid receptor 1 [20] = biological target: T1, Cannabinoid receptor 1; assay: Displacement of [3H]CP55940 from human CB1 receptor expressed in CHOK1 cell membranes at 10 uM after 120 mins by scintillation counting method

T1 sequence (P21554 whole entry): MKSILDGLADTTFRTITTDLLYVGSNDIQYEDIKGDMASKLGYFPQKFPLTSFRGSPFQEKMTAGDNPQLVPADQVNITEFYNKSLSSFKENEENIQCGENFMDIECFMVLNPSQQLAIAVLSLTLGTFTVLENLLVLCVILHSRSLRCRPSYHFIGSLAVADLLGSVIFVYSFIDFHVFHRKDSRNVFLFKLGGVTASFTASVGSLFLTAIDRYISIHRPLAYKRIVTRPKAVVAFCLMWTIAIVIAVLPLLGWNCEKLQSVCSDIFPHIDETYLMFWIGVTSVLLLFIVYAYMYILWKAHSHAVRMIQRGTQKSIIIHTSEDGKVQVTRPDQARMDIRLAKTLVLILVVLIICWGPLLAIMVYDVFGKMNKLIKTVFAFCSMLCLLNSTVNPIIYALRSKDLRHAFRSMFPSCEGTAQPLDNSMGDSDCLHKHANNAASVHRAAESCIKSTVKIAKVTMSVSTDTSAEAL
Chain of CYP3A4 (P08684 whole entry): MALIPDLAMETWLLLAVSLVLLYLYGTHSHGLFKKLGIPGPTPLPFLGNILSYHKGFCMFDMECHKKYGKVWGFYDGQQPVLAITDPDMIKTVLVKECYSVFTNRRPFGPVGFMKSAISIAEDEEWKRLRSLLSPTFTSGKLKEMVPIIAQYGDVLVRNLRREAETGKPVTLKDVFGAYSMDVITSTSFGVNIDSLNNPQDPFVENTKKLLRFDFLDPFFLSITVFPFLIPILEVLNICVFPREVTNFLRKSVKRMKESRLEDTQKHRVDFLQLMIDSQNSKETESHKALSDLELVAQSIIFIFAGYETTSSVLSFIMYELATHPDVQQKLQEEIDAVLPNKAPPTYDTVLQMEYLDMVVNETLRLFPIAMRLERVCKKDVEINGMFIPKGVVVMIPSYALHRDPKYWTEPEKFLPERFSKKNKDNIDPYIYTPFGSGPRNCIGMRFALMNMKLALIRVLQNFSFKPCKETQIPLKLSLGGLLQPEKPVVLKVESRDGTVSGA
Chain of CYP2C9 (P11712 whole entry, canonical isoform): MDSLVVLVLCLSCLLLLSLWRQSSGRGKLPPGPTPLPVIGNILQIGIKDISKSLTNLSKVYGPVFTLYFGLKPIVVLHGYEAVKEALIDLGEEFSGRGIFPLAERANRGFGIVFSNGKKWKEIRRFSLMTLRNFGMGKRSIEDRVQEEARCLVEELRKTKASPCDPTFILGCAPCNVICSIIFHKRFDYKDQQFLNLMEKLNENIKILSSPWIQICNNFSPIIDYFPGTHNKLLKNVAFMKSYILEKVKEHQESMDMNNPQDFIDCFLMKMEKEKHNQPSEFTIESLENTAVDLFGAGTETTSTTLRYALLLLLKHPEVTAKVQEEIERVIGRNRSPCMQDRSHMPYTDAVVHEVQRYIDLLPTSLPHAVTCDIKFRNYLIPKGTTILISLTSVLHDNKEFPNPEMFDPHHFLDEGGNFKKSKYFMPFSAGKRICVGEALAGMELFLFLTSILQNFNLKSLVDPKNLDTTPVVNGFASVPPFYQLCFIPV

half-life [2]: 1.7 h | Cmax [3]: > 1000 nM | fraction unbound at 24 h [4]: 0.00775 | Kp uu at 24 h [5]: 1.4 | CLint scaled [7]: 37 mL/min/kg | Papp [8]: 21 ×10⁻⁶ cm/s | EC50 (Cannabinoid receptor 1 [9]): 1500 nM | half-life [13]: 1.7 h | Vd [14]: 1.6 L/kg | inhibition at 3 µM (CYP2C9): < 10% | Vd [15]: 1.5 L/kg | clearance [17]: 61 mL/min/kg | inhibition at 3 µM (CYP2C8): < 10% | half-life [18]: 1.3 h | inhibition at 3 µM (CYP3A4): < 10% | fraction unbound at 24 h [19]: 0.0135 | inhibition (Cannabinoid receptor 1 [20]): inactive
Compound: O=C(O[C@H](CO)C(F)(F)F)N1C[C@@H]2[C@H](C1)[C@H]2c1ccn(-c2ccc(F)cc2)n1
Activity (Mus musculus [1]): Active | inhibition (Mus musculus [6]): Active | Activity (Mus musculus [10]): Active | inhibition (Mus musculus [11]): Active | Time (Mus musculus [12]): 2 h | inhibition (Mus musculus [16]): Active
